Data from ChEMBL document CHEMBL1153743, “Pyrrolidinones from the ascomycete fungus Albonectria rigidiuscula” (J Nat Prod, 2009).
Activity calls are given as the source filed them. The calls are words filed in the database; no cut-off is given here.

Key:
Format in all cases: functional, cell-based
HeLa [1] = assay: Cytotoxicity against human HeLa cells after 48 hrs by MTT assay
How it was run: (§1)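 HeLa cells seeded at 10^4 per well and left to attach overnight. Cells were exposed for 4 h at 37 °C and 5% CO2 to serial dilutions or a single 120 µM level, made from 10 mg/mL DMSO stocks, or to 0.2% DMSO medium. They then grew 48 h in fresh DMEM. MTT (0.5 mg/mL) was added for 3 h in the dark, formazan was dissolved in DMSO, and A540 was read. Run in triplicate; IC50 reported.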

MCF7 [2] = assay: Cytotoxicity against human MCF7 cells after 48 hrs by MTT assay; conditions: MCF7, 48 h
MCF7 [3] = assay: Cytotoxicity against human MCF7 cells at 120 uM after 48 hrs by MTT assay
HeLa [4] = assay: Cytotoxicity against human HeLa cells at 120 uM after 48 hrs by MTT assay; how it was run: as §1

CN1C(=O)[C@@](C)(O)[C@@H](O)[C@@H]1Cc1ccc(O)cc1
IC50 (HeLa [1]): 95.6 µM
IC50 (MCF7 [2]): 95.6 µM

CN1C(=O)[C@@](C)(O)C(=O)[C@@H]1Cc1ccc(O)cc1
IC50 (HeLa [1]): 48.2 µM
IC50 (MCF7 [2]): 100 µM

CN1C(=O)[C@@](C)(O)[C@@H](O)[C@@H]1Cc1ccc2c(c1)CC(C(C)(C)O)O2 (stereo partly drawn)
IC50 (HeLa [1]): > 120 µM
Activity (MCF7 [3]): inactive
Activity (HeLa [4]): inactive
IC50 (MCF7 [2]): > 120 µM

O=c1[nH]cc(F)c(=O)[nH]1 [FLUOROURACIL]
IC50 (HeLa [1]): 10 µM

CN1C(=O)[C@@](C)(O)C(=O)[C@@H]1Cc1ccc2c(c1)CC(C(C)(C)O)O2 (stereo partly drawn)
IC50 (HeLa [1]): > 120 µM
Activity (MCF7 [3]): inactive
Activity (HeLa [4]): inactive
IC50 (MCF7 [2]): > 120 µM
